Experimental data of several laboratories.
Protocols differ between the studies behind these lines.

`Cc1c2ccncc2c(C)c2c1[nH]c1ccccc12` gave an IC50 of 0.44 µM (THP-1; TNF-α release, inhibitor, ELISA; 17 h, LPS-stimulated).
The IC50 of `O=C(NCc1ccc(Cl)cc1)C1CC1c1ccccc1` (stereo not drawn) is reported as over 100 µM (Chikungunya virus; viral replication, luciferase; BHK-21; 16 h).
For `COc1c(N2CCNC(C)C2)c(F)cc2c(=O)c(C(=O)O)cn(C3CC3)c12` (stereo not drawn), the MIC was over 4 µg/mL (Haemophilus influenzae; microbial growth).
`CC(C)=CCC/C(C)=C/COc1cc(O)cc(O)c1C(=O)c1ccccc1` has an IC50 of 2330 µM (DPPH scavenging, absorbance; 30 min).
`O=c1c(O)c(-c2ccc(O[C@@H]3O[C@H](CO)[C@@H](O)[C@H](O)[C@H]3O)c(O)c2)oc2cc(O)cc(O)c12` gave an IC50 of 28.5 µg/mL (DPPH scavenging, absorbance).
For `O=C(Nc1ncc([N+](=O)[O-])s1)c1cc(Cl)ccc1Cl`, the IC50 was 8.3 µM (Chikungunya virus; viral replication, luciferase; BHK-21; 16 h).
For `C[C@]12CCC(=O)C(O)=C1CC[C@@H]1[C@@H]2CC[C@]2(C)C(=O)CC[C@@H]12`, the IC50 was over 20 µM (FaDu; cell growth or viability; 72 h).
`COc1c(N2C[C@@H]3CCCN[C@@H]3C2)c(F)cc2c(=O)c(C(=O)O)cn(C3CC3)c12` has an MIC of over 4 µg/mL (Haemophilus influenzae; microbial growth).
`O=C(Nc1ncc([N+](=O)[O-])s1)c1ccccc1O` gave an IC50 of 13.1 µM (Chikungunya virus; viral replication, luciferase; BHK-21; 16 h).
For `COc1c2c(cc3c1OCO3)[C@]13C=C[C@H](OC)C[C@@H]1[N@](C2)C[C@H]3OC(=O)c1ccc2ccccc2c1`, the IC50 was over 10 µM (SAOS-2; cell growth or viability, WST-1).
With `Cc1cc(C(C)(C)C)c(O)c(C(C)(C)C)c1` the IC50 was 308 µM (DPPH scavenging, absorbance; 30 min).
With `C[C@H]1COc2c(N3CCN(C)CC3)c(F)cc3c(=O)c(C(=O)O)cn1c23` the MIC was over 4 µg/mL (Haemophilus influenzae; microbial growth).
